# Assay results taken from ChEMBL document CHEMBL1921732, “Alkaloids from the Chinese vine Gnetum montanum” (J Nat Prod, 2011).
# Active and inactive are the calls of the source. No cut-off for these calls is given here.
# Tests used:
# Pseudomonas aeruginosa [1] = assay: Antibacterial activity against Pseudomonas aeruginosa PAO1 assessed as growth inhibition at 175 uM; type: functional; conditions: read-out: GI
# Staphylococcus aureus = assay: Antibacterial activity against methicillin-resistant Staphylococcus aureus 01A1095 assessed as growth inhibition at 350 uM after 19 hrs; type: functional
# How it was run: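 Strain 01A1095 optical-density viability assay in caMH broth at 1980 CFU/well. Compounds were in DMSO (final 1.75%) and added before the bacteria. Plates were incubated at 37°C until OD620 reached 0.7-0.8, cooled 30 min and read at 620 nm. Vehicle served as the uninhibited-growth control and ciprofloxacin at 500 µg/mL as the kill control in internal control wells.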
# Pseudomonas aeruginosa [2] = assay: Antibacterial activity against Pseudomonas aeruginosa PAO1 assessed as growth inhibition at 87.5 uM; type: functional; conditions: read-out: GI
# Pseudomonas aeruginosa [3] = assay: Antibacterial activity against Pseudomonas aeruginosa PAO1 assessed as growth inhibition at 350 uM; type: functional, organism-based
# Pseudomonas aeruginosa [4] = assay: Antibacterial activity against Pseudomonas aeruginosa PAO1; type: functional, organism-based
# [5] = Selectivity ratio of antimicrobial activity for Pseudomonas aeruginosa PAO1 over methicillin-resistant Staphylococcus aureus 01A1095; type: functional
smiles,measurement,setting,value
COc1cc2c3c(c1O)-c1cc(O)c(O)cc1CC3[N+](C)(C)CC2 (racemic),inhibition of growth at 175 µM,Pseudomonas aeruginosa [1],59%
same,growth inhibition (GI),Staphylococcus aureus,inactive
COc1cc2c3c(cc4cc(O)c(O)cc4c3c1O)[N+](C)(C)CC2,inhibition of growth at 87.5 µM,Pseudomonas aeruginosa [2],59%
same,growth inhibition (GI),Staphylococcus aureus,inactive
C[N+]1(C)CCc2cc(O)c(O)cc2C1Cc1ccc(O)c(O)c1 (racemic),growth inhibition (GI),Pseudomonas aeruginosa [3],inactive
same,growth inhibition (GI),Staphylococcus aureus,inactive
COc1cc2c(cc1O)C(Cc1ccc(O)cc1)[N+](C)(C)CC2 (racemic),growth inhibition (GI),Pseudomonas aeruginosa [3],inactive
same,growth inhibition (GI),Staphylococcus aureus,inactive
O=C([O-])C(F)(F)F.Oc1cc2c(cc1O)[C@@H]1c3ccc(O)c(O)c3C[C@H]3Cc4cc(O)c(O)cc4[N+]31CC2 (some centres undefined),IC50,Pseudomonas aeruginosa [4],9.8 µM
same,MIC,Pseudomonas aeruginosa [4],35 µM
same,inhibition of growth at 350 µM,"Staphylococcus aureus; 01A1095, 19 h, read-out: GI",55%
same,Selectivity ratio,[5],36
COc1cc2c(cc1O)C(Cc1ccc(O)c(O)c1)[N+](C)(C)CC2 (racemic),growth inhibition (GI),Pseudomonas aeruginosa [3],inactive
same,growth inhibition (GI),Staphylococcus aureus,inactive
